ChEMBL document CHEMBL4304739, “Discovery of 3-(Indol-5-yl)-indazole Derivatives as Novel Myeloid Differentiation Protein 2/Toll-like Receptor 4 Antagonists for Treatment of Acute Lung Injury” (J Med Chem, 2019)
Active and inactive are the calls of the source. The rule behind the calls is not given here.

Assays:
[1] = tested on: Peritoneal macrophage; assay: Cytotoxicity against ICR mouse peritoneal macrophages assessed as reduction in cell viability up to 20 uM measured after 24 hrs by MTT assay; format: cell-based
Outline: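 Peritoneal macrophages from ICR mice, 2.0×10^4 cells/well in DMEM with 10% FBS. Cells exposed to compound for 24 h, then MTT (5 mg/ml in 0.9% NaCl) added for 4 h at 37 °C in 5% CO2. Absorbance read at 490 nm; final DMSO 0.1%.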

[2] = tested on: Mus musculus; assay: Antiinflammatory activity in LPS-induced C57BL/6 mouse model of acute lung injury assessed as reduction in IL33 mRNA level at 10 mg/kg, iv pretreated for 15 mins followed by LPS stimulation and measured after 6 hrs by SYBR green staining-based qRT-PCR analysis; format: functional, organism-based
Outline: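 Total lung RNA extracted, with DNase I removal of residual DNA. Quantitative PCR with mouse gene primers; each gene normalized to β-actin. C57BL/6 mice given compound iv 15 min before intraperitoneal LPS (20 mg/kg) and killed at 6 h.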

[3] = molecular target: RAC-alpha serine/threonine-protein kinase (Homo sapiens) (UniProt P31749); assay: Inhibition of wild-type human partial length AKT1 expressed in bacterial expression system at 1 uM by Kinomescan method
Outline: (§1)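 KINOMEscan competition binding screen at 1 μM compound. Results reported as % of control = (test − positive control)/(DMSO negative control − positive control) × 100, where lower values mean stronger hits.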

[4] = molecular target: Tyrosine-protein kinase receptor UFO (Homo sapiens) (UniProt P30530); assay: Inhibition of wild-type human partial length AXL (R497 to Y821 residues) expressed in bacterial expression system at 1 uM by Kinomescan method
Outline: (§2)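 Binding-competition screen on the KINOMEscan platform, run by the provider, with the test compound at 1 μM. Readout is percent of control: (test signal − positive control signal)/(negative control signal − positive control signal) × 100. The DMSO negative control is set as 100% Ctrl and a control compound as 0% Ctrl. Lower values mean stronger hits.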

[5] = molecular target: Bone morphogenetic protein receptor type-2 (Homo sapiens) (UniProt Q13873); assay: Inhibition of wild-type human partial length BMPR2 (R179 to Q526 residues) expressed in mammalian expression system at 1 uM by Kinomescan method; outline: as §2
[6] = molecular target: Cyclin-dependent kinase 19 (Homo sapiens) (UniProt Q9BWU1); assay: Inhibition of wild-type human partial length CDK11 (M1 to N360 residues) expressed in bacterial expression system at 1 uM by Kinomescan method; outline: as §2
[7] = tested on: Epidermal growth factor receptor (Homo sapiens), P00533 [L858R]; assay: Inhibition of human partial length EGFR L858R mutant (R669 to V1011 residues) expressed in bacterial expression system at 1 uM by Kinomescan method
Outline: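 KINOMEscan competition binding panel (98 kinases) run by the provider, compound screened once at 1 μM. Read-out is percent of control: [(test signal − positive control signal)/(negative control signal − positive control signal)] × 100. DMSO negative control sets 100% Ctrl and a control compound sets 0% Ctrl; lower values mean stronger hits.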

[8] = molecular target: Ephrin type-A receptor 2 (Homo sapiens) (UniProt P29317); assay: Inhibition of wild-type human partial length EPHA2 (T593 to V891 residues) expressed in bacterial expression system at 1 uM by Kinomescan method; outline: as §2
[9] = molecular target: Receptor tyrosine-protein kinase erbB-2 (Homo sapiens) (UniProt P04626); assay: Inhibition of wild-type human partial length ERBB2 (K646 to V1225 residues) expressed in mammalian expression system at 1 uM by Kinomescan method; outline: as §2
[10] = molecular target: Receptor-type tyrosine-protein kinase FLT3 (Homo sapiens) (UniProt P36888); assay: Inhibition of wild-type human partial length FLT3 (V592 to Y969 residues) expressed in bacterial expression system at 1 uM by Kinomescan method; outline: as §2
[11] = molecular target: Insulin receptor (Homo sapiens) (UniProt P06213); assay: Inhibition of wild-type human partial length INSR (P997 to E1318 residues) expressed in mammalian expression system at 1 uM by Kinomescan method; outline: as §2
[12] = molecular target: Mitogen-activated protein kinase 8 (Homo sapiens) (UniProt P45983); assay: Inhibition of wild-type human full length JNK1 (M1 to Q384 residues) expressed in mammalian expression system at 1 uM by Kinomescan method; outline: as §1
[13] = molecular target: Hepatocyte growth factor receptor (Homo sapiens) (UniProt P08581); assay: Inhibition of wild-type human partial length MET (D1010 to S1367 residues) expressed in bacterial expression system at 1 uM by Kinomescan method; outline: as §2
[14] = molecular target: Mitogen-activated protein kinase kinase kinase 9 (Homo sapiens) (UniProt P80192); assay: Inhibition of wild-type human partial length MLK1 (V88 to W426 residues) expressed in bacterial expression system at 1 uM by Kinomescan method; outline: as §2
[15] = molecular target: Serine/threonine-protein kinase PAK 1 (Homo sapiens) (UniProt Q13153); assay: Inhibition of wild-type human partial length PAK1 (S149 to H545 residues) expressed in bacterial expression system at 1 uM by Kinomescan method; outline: as §2
[16] = molecular target: Serine/threonine-protein kinase PAK 4 (Homo sapiens) (UniProt O96013); assay: Inhibition of wild-type human partial length PAK4 (Q144 to R438 residues) expressed in bacterial expression system at 1 uM by Kinomescan method; outline: as §2
[17] = molecular target: Platelet-derived growth factor receptor alpha (Homo sapiens) (UniProt P16234); assay: Inhibition of wild-type human partial length PDGFRA (V575 to D1002 residues) expressed in mammalian expression system at 1 uM by Kinomescan method; outline: as §2
[18] = molecular target: Phosphatidylinositol 4,5-bisphosphate 3-kinase catalytic subunit gamma isoform (Homo sapiens) (UniProt P48736); assay: Inhibition of wild-type human partial length PIK3CG (S144 to A1102 residues) expressed in mammalian expression system at 1 uM by Kinomescan method; outline: as §2
[19] = molecular target: Serine/threonine-protein kinase pim-3 (Homo sapiens) (UniProt Q86V86); assay: Inhibition of wild-type human partial length PIM3 (G16 to A317 residues) expressed in bacterial expression system at 1 uM by Kinomescan method; outline: as §2
[20] = molecular target: Serine/threonine-protein kinase PLK4 (Homo sapiens) (UniProt O00444); assay: Inhibition of wild-type human partial length PLK4 (M1 to S273 residues) expressed in mammalian expression system at 1 uM by Kinomescan method; outline: as §2
[21] = molecular target: Non-receptor tyrosine-protein kinase TYK2 (Homo sapiens) (UniProt P29597); assay: Inhibition of wild-type human partial length TYK2 JH1 catalytic domain (V877 to C1187 residues) expressed in mammalian expression system at 1 uM by Kinomescan method
Outline: (§3)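 Single-concentration screen at 1 μM on the KINOMEscan panel (98 kinases), run by the platform provider. Results are given as percent of control: % Ctrl = [(test signal − positive control signal)/(negative control signal − positive control signal)] × 100. DMSO serves as negative control (100% Ctrl) and a control compound as positive control (0% Ctrl). Lower values mean stronger binding hits.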

[22] = molecular target: Serine/threonine-protein kinase 32C (Homo sapiens) (UniProt Q86UX6); assay: Inhibition of wild-type human partial length YANK3 (M68 to G486 residues) expressed in bacterial expression system at 1 uM by Kinomescan method; outline: as §3

Epidermal growth factor receptor (Homo sapiens), P00533 [L858R], sequence (P00533 whole entry L858R, the tested form may be a part): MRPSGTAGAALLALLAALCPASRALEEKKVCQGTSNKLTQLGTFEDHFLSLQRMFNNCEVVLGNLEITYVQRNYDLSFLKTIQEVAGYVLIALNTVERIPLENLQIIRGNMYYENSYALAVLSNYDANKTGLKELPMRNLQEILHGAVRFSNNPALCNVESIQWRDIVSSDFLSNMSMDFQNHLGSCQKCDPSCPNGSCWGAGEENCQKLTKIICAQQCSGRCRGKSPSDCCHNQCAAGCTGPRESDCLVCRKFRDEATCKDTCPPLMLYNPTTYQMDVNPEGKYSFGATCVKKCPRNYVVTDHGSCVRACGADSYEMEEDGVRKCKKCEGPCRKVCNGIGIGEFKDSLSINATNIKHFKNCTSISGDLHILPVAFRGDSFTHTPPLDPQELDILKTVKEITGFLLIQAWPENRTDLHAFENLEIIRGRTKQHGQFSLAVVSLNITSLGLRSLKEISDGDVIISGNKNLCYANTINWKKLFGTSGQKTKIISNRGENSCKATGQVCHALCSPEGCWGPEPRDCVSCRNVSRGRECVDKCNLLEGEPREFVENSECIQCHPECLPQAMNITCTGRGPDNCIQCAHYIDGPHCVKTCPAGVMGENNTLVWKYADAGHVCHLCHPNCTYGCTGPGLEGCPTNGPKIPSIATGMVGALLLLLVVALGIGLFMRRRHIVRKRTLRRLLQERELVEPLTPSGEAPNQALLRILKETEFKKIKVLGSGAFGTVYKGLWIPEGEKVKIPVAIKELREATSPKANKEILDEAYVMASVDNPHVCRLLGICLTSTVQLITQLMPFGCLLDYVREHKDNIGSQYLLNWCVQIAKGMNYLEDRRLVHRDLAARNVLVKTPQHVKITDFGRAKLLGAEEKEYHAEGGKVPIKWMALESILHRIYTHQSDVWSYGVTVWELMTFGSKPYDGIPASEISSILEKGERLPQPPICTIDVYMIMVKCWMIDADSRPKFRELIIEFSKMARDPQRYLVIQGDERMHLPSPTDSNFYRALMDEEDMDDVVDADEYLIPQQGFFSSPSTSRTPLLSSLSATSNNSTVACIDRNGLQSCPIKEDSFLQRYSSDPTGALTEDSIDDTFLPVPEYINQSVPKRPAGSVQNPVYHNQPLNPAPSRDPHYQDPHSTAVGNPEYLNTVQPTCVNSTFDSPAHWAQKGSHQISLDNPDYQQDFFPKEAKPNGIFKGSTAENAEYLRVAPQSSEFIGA
Serine/threonine-protein kinase PAK 1 (Homo sapiens), sequence (Q13153 whole entry, the tested form may be a part): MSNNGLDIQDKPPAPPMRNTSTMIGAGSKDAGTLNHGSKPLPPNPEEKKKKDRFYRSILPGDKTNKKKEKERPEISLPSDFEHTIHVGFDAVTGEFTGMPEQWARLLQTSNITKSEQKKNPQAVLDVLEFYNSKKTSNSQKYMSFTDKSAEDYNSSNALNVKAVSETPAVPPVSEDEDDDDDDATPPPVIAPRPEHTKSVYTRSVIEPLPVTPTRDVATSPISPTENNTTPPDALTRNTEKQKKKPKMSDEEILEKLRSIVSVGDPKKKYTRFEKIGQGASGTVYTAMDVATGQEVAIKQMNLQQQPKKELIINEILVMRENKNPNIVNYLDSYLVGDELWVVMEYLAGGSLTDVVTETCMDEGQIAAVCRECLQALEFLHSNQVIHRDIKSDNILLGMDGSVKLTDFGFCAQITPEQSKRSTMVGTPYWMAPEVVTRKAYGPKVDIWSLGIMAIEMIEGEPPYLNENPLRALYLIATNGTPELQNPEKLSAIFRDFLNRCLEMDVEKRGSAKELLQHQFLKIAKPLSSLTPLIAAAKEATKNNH
Platelet-derived growth factor receptor alpha (Homo sapiens), sequence (P16234 whole entry, the tested form may be a part, canonical isoform): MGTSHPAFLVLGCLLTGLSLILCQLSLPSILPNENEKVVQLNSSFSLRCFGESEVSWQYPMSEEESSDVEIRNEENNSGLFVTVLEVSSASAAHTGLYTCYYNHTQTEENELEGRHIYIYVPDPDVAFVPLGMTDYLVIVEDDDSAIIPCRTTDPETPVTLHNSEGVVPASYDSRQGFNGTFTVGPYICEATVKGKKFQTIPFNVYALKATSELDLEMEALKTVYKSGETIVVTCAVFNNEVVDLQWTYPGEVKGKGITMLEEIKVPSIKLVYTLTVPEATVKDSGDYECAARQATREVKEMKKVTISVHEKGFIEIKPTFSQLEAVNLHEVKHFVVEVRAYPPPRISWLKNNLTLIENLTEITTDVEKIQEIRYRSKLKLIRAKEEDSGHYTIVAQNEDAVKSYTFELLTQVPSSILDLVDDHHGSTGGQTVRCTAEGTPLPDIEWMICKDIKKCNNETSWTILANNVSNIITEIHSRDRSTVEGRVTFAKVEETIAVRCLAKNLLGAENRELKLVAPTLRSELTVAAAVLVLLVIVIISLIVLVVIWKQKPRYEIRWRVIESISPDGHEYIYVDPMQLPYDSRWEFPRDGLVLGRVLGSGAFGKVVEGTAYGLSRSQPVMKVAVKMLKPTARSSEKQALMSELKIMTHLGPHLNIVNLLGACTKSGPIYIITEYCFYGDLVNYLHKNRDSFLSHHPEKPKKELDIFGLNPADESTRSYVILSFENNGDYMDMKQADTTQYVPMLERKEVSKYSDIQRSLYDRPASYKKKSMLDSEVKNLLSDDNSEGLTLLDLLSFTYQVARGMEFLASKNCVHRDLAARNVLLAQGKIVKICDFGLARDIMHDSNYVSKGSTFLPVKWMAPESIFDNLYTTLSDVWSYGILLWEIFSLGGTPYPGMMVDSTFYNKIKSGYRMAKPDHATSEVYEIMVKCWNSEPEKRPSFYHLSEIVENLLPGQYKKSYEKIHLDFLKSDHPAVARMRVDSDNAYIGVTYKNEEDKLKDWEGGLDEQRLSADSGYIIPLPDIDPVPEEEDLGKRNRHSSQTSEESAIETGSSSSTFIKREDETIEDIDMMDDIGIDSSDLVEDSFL
Cyclin-dependent kinase 19 (Homo sapiens), sequence (Q9BWU1 whole entry, the tested form may be a part): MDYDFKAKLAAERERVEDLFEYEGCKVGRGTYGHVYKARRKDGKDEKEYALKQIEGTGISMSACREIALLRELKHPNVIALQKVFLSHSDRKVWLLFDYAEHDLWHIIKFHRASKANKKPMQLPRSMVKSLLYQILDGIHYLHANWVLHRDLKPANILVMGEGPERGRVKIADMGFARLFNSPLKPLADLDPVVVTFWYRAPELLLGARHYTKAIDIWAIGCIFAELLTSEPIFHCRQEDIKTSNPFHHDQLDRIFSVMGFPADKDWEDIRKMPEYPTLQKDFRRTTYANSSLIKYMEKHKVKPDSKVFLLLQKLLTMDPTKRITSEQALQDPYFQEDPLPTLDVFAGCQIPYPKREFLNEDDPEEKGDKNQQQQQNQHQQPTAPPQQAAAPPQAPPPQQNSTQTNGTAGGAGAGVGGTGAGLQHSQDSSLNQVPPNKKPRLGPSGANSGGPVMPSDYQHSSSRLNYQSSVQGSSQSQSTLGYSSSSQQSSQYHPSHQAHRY
Tyrosine-protein kinase receptor UFO (Homo sapiens), sequence (P30530 whole entry, the tested form may be a part): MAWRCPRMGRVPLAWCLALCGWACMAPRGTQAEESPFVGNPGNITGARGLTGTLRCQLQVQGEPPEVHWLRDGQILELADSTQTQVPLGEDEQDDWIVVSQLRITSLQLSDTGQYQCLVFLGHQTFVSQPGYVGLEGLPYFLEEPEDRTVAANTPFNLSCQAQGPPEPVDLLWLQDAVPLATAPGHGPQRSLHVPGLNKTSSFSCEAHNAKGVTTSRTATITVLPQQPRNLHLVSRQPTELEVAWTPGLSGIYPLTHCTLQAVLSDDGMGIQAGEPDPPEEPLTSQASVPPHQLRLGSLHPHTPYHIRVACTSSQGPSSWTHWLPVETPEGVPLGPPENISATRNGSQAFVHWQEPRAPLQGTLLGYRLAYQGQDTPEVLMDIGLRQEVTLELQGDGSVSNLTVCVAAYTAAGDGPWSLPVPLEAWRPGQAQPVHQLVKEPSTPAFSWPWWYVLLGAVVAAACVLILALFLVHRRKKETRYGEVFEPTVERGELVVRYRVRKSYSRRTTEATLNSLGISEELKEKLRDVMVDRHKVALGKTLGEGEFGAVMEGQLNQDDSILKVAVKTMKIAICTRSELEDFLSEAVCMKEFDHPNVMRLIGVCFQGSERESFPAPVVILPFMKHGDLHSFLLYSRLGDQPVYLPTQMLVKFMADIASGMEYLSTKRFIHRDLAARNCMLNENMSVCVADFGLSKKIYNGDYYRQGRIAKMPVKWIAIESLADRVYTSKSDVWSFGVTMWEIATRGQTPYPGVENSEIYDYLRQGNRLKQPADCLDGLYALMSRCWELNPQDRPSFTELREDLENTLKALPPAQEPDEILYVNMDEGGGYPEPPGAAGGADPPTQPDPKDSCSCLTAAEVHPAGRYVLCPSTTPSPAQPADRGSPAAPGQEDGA
Serine/threonine-protein kinase PAK 4 (Homo sapiens), sequence (O96013 whole entry, looked up, the tested form may be a part): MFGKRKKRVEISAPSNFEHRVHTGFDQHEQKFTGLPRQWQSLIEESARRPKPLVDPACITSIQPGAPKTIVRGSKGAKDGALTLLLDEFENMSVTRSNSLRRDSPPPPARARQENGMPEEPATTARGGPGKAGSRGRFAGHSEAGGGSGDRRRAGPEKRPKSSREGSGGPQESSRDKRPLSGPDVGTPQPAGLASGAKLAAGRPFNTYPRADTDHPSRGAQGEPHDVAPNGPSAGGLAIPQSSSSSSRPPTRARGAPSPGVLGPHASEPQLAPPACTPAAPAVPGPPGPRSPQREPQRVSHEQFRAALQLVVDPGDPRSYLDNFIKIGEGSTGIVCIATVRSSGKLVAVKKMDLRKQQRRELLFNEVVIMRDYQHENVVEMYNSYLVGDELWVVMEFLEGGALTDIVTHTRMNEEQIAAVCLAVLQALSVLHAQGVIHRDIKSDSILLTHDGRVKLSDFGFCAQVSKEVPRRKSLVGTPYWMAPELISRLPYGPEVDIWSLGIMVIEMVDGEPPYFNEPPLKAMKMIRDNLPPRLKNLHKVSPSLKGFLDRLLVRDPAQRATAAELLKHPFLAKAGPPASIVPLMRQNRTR

**Q.** What does the source list for `O=C(Nc1ccc2[nH]nc(-c3ccc4[nH]ccc4c3)c2c1)c1c(Cl)cccc1Cl`?
**A.** Activity [1]: Non-Toxic; Activity [2]: Active; inhibition [3]: inactive; inhibition [4]: inactive; inhibition [5]: inactive; inhibition [6]: inactive; inhibition [7]: inactive; inhibition [8]: inactive; inhibition [9]: inactive; inhibition [10]: inactive; inhibition [11]: inactive; inhibition [12]: inactive; inhibition [13]: inactive; inhibition [14]: inactive; inhibition [15]: inactive; inhibition [16]: inactive; inhibition [17]: inactive; inhibition [18]: inactive; inhibition [19]: inactive; inhibition [20]: inactive; inhibition [21]: inactive; inhibition [22]: inactive
